In paper PMC9008867 (Therapeutic Advances in Medical Oncology, 2022):
Several values for one entry are separate records, joined by “and”; a condition that tells them apart may be missing. Identical values can stand only once.

Tests used:
[1] = test system: advanced or metastatic malignancies; assay: Antitumour response; type: in vivo, human
Procedure, shortened: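 Solid tumours were imaged by CT or MRI and scored by RECIST 1.1. NHL was scored by IWG criteria; CTCL by consensus criteria with mSWAT skin scoring plus nodes, blood and viscera. Response was documented at least once at 8 weeks, then every two cycles. Evaluable patients had ≥1 dose and ≥1 postbaseline scan. Expansion dosing: flat 60 mg on days 1, 4, 8, 11 of 21-day cycles.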

[2] = test system: Asian patients with advanced or metastatic malignancies; type: in vivo, human
[3] = test system: metastatic triple-negative breast cancer; settings: 10 heavily pretreated patients; cited from earlier work
[4] = cited from earlier work
[5] = all dose levels, 74 evaluable patients
[6] = phase 1b expansion cohort, 35 evaluable patients
[7] = expansion phase, with drug holiday and pre-emptive antiemetic regimen
[8] = Caucasian patients, 39 mg/m^2, n = 9

With O=C(/C=C\n1cnc(-c2cc(C(F)(F)F)cc(C(F)(F)F)c2)n1)NNc1cnccn1 [selinexor] the “patients with prolonged stable disease of more than 12 weeks” value [1, 5] was 10, the “prolonged stable disease of more than 12 weeks” value [1, 5] was 13.5% and 13% and the “patients with confirmed partial response” value ([1]; all dose levels, 74 evaluable, two DLBCL, one Hodgkin's lymphoma, one thymoma) was “four”. For the same molecule, the “at least stable disease or better as best response” value [1, 6] was 37.1%, the “patients with at least stable disease or better as best response” value [1, 6] was 13 and the “patients with prolonged stable disease of more than 12 weeks” value ([1]; phase 1b expansion cohort, all colorectal cancer) was “four”. The “objective response (confirmed complete and partial response rate)” value ([1]; whole study) was 8%, the tolerability ([2]; 60 mg twice a week, 2 out of 3 weeks, Asian patients) was “well tolerated” and the “Grade 3 fatigue” value ([2]; dose expansion phase) was 8%. The “grade 3 or 4 anaemia” value ([2]; dose expansion phase) was 2%, the “grade 3 or 4 hyponatremia” value ([2]; dose expansion phase) was 23% and the “grade 3 or 4 thrombocytopenia” value ([2]; dose expansion phase) was 5%. The “grade 3 or 4 vomiting” value ([2]; dose expansion phase) was 5%, the “patients with grade 3 or 4 cytopenias” value ([2]; expansion phase) was “less than 3%” and the “grade 3 or more nausea” value [2, 7] was “no grade 3 or more nausea”. The incidence of nausea [2, 7] was 30%, the deaths ([2]; phase 1b expansion cohort, none attributed to the study drug) was “Five” and the “Abdominal discomfort, Any grade” value ([2]; phase 1b, patients n (%)) was 5 (13.15) %. For the same molecule, the “Abdominal discomfort, G1/G2” value ([2]; phase 1b, patients n (%)) was 4 (10.52) %, the “Abdominal discomfort, G3/G4” value ([2]; phase 1b, patients n (%)) was 1 (2.63) % and the “Abdominal distension, Any grade” value ([2]; phase 1b, patients n (%)) was 1 (2.63) %. For the same molecule, the “Abdominal distension, G3/G4” value ([2]; phase 1b, patients n (%)) was 1 (2.63) %, the “Abnormal thyroid function, Any grade” value ([2]; phase 1b, patients n (%)) was 2 (5.26) % and the “Abnormal thyroid function, G1/G2” value ([2]; phase 1b, patients n (%)) was 2 (5.26) %. For the same molecule, the “Acute kidney injury, Any grade” value ([2]; phase 1b, patients n (%)) was 1 (2.63) %, the “Acute kidney injury, G1/G2” value ([2]; phase 1b, patients n (%)) was 1 (2.63) % and the “Anaemia, Any grade” value ([2]; phase 1b, patients n (%)) was 6 (15.78) %. The “Anorexia, Any grade” value ([2]; phase 1b, patients n (%)) was 18 (47.36) %, the “Ascites, Any grade” value ([2]; phase 1b, patients n (%)) was 2 (5.26) % and the “Asthenia, Any grade” value ([2]; phase 1b, patients n (%)) was 1 (2.63) %. For the same molecule, the “Back pain, Any grade” value ([2]; phase 1b, patients n (%)) was 2 (5.26) %, the “Blurring of vision, Any grade” value ([2]; phase 1b, patients n (%)) was 3 (7.89) % and the “Blurring of vision, G1/G2” value ([2]; phase 1b, patients n (%)) was 3 (7.89) %. The “Constipation, Any grade” value ([2]; phase 1b, patients n (%)) was 6 (15.78) %, the “Cough, Any grade” value ([2]; phase 1b, patients n (%)) was 2 (5.26) % and the “Dehydration, Any grade” value ([2]; phase 1b, patients n (%)) was 2 (5.26) %. For the same molecule, the “Diarrhoea, Any grade” value ([2]; phase 1b, patients n (%)) was 10 (26.31) %, the “Dysgeusia, Any grade” value ([2]; phase 1b, patients n (%)) was 12 (31.57) % and the “Dyspnoea/Shortness of breath, Any grade” value ([2]; phase 1b, patients n (%)) was 2 (5.26) %. The “Dyspnoea/Shortness of breath, G1/G2” value ([2]; phase 1b, patients n (%)) was 2 (5.26) %, the “Fever, Any grade” value ([2]; phase 1b, patients n (%)) was 2 (5.26) % and the “Giddiness, Any grade” value ([2]; phase 1b, patients n (%)) was 3 (7.89) %. The “Hyperglycaemia, Any grade” value ([2]; phase 1b, patients n (%)) was 2 (5.26) %, the “Hypersalivation, Any grade” value ([2]; phase 1b, patients n (%)) was 1 (2.63) % and the “Hyperuricaemia, Any grade” value ([2]; phase 1b, patients n (%)) was 1 (2.63) %. The “Hypocalcaemia, Any grade” value ([2]; phase 1b, patients n (%)) was 1 (2.63) %, the “Hypokalaemia, Any grade” value ([2]; phase 1b, patients n (%)) was 7 (18.42) % and the “Hypomaganesemia, Any grade” value ([2]; phase 1b, patients n (%)) was 3 (7.89) %. For the same molecule, the “Hyponatremia, Any grade” value ([2]; phase 1b, patients n (%)) was 20 (52.63) %, the “Hypophosphataemia, Any grade” value ([2]; phase 1b, patients n (%)) was 5 (13.15) % and the “Increased creatinine, Any grade” value ([2]; phase 1b, patients n (%)) was 2 (5.26) %. For the same molecule, the “Increased creatinine, G1/G2” value ([2]; phase 1b, patients n (%)) was 2 (5.26) %, the “Lethargy, Any grade” value ([2]; phase 1b, patients n (%)) was 1 (2.63) % and the “Loss of Appetite, Any grade” value ([2]; phase 1b, patients n (%)) was 8 (21.05) %. The “Mood swing, Any grade” value ([2]; phase 1b, patients n (%)) was 1 (2.63) %, the “Mucositis, Any grade” value ([2]; phase 1b, patients n (%)) was 2 (5.26) % and the “Nausea, Any grade” value ([2]; phase 1b, patients n (%)) was 12 (31.57) %. The “Peripheral neuropathy, Any grade” value ([2]; phase 1b, patients n (%)) was 2 (5.26) %, the “Peripheral neuropathy, G1/G2” value ([2]; phase 1b, patients n (%)) was 2 (5.26) % and the “Pneumonia, Any grade” value ([2]; phase 1b, patients n (%)) was 1 (2.63) %. The “Pulmonary embolism, Any grade” value ([2]; phase 1b, patients n (%)) was 1 (2.63) %, the “Pulmonary embolism, G1/G2” value ([2]; phase 1b, patients n (%)) was 1 (2.63) % and the “Raised amylase/lipase, Any grade” value ([2]; phase 1b, patients n (%)) was 1 (2.63) %. The “Raised amylase/lipase, G1/G2” value ([2]; phase 1b, patients n (%)) was 1 (2.63) %, the “Raised amylase/lipase, G3/G4” value ([2]; phase 1b, patients n (%)) was 1 (2.63) % and the “Reflux, Any grade” value ([2]; phase 1b, patients n (%)) was 1 (2.63) %. For the same molecule, the “Rt buttock pain, Any grade” value ([2]; phase 1b, patients n (%)) was 1 (2.63) %, the “Rt leg pain, Any grade” value ([2]; phase 1b, patients n (%)) was 1 (2.63) % and the “Thrombocytopenia, Any grade” value ([2]; phase 1b, patients n (%)) was 6 (15.78) %. For the same molecule, the “Transaminitis, Any grade” value ([2]; phase 1b, patients n (%)) was 3 (7.89) %, the “URTI, Any grade” value ([2]; phase 1b, patients n (%)) was 1 (2.63) % and the “Urinary retention, Any grade” value ([2]; phase 1b, patients n (%)) was 1 (2.63) %. For the same molecule, the “Vomiting, Any grade” value ([2]; phase 1b, patients n (%)) was 8 (21.05) %, the “Weight loss, Any grade” value ([2]; phase 1b, patients n (%)) was 6 (15.78) % and the objective responses [3] was “did not result in any objective responses”. The AUC0-48 [4, 8] was 5829 ± 1587 ng·h/mL, the Cmax [4, 8] was 553 ± 238 ng/mL and the Mean half-life ([4]; study KCP-330-002) was ~ 6 h.
